ChEMBL document CHEMBL1147804, “3,4-Fused cyclohexyl sulfones as gamma-secretase inhibitors” (Bioorg Med Chem Lett, 2006)

Experiments:
[1] = Bioavailability in rat; format: ADME, organism-based; conditions: in vivo
[2] = Half life in rat; format: ADME, organism-based; conditions: in vivo
[3] = Stability assessed as liver microsomal turnover in rat at 1 uM; format: ADME, Microsome; conditions: liver microsomes, read-out: Stability
Method in brief: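 Compound at 1 μM was incubated with rat liver microsomal protein (5 mg/mL) plus NADPH at 37 °C for 20 min. Percentage of parent remaining was quantified by LC–MS.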

Gamma-secretase = assay: Inhibition of gamma secretase; format: protein-complex assay, Homo sapiens
[4] = Brain to plasma ratio for reduction of DEA-extractable brain beta amyloid in orally dosed APP-YAC mouse after 4 hrs; format: ADME, organism-based; conditions: po
Mus musculus [5] = assay: Brain concentration for reduction of DEA-extractable brain beta amyloid in orally dosed APP-YAC mouse after 4 hrs relative to control; format: ADME, organism-based
Method in brief: (§1)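 APP-YAC transgenic mice were dosed orally with a dose-response titration, with vehicle and a positive-control γ-secretase inhibitor as references. At 4 h post-dose, DEA-extractable brain Aβ was measured alongside plasma and brain drug levels. EC50 is the plasma or brain concentration giving a 50% cut in brain Aβ. ED50 is the oral dose reaching those levels.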

Mus musculus [6] = assay: Reduction of DEA-extractable brain beta amyloid in orally dosed APP-YAC mouse after 4 hrs; format: ADME, organism-based; conditions: po; method in brief: as §1
Mus musculus [7] = assay: Plasma concentration for reduction of DEA-extractable brain beta amyloid in orally dosed APP-YAC mouse after 4 hrs relative to control; format: ADME, organism-based; method in brief: as §1

| metabolised at 1 µM [3] | IC50 (Gamma-secretase) | Compound | other results |
| --- | --- | --- | --- |
| – | – | CS(=O)(=O)NCC1CCCC(c2cc(F)ccc2F)(S(=O)(=O)c2ccc(Cl)cc2)C1 (stereo not drawn) | bioavailability [1]: 31%; half-life [2]: 66 min |
| 46% | 0.4 nM | CCN1C[C@@H]2C[C@](c3cc(F)ccc3F)(S(=O)(=O)c3ccc(Cl)cc3)CC[C@@H]2NS1(=O)=O (racemic) | – |
| – | 0.41 nM | CC(C)N1C[C@@H]2C[C@](c3cc(F)ccc3F)(S(=O)(=O)c3ccc(Cl)cc3)CC[C@@H]2NS1(=O)=O (racemic) | – |
| 15% | 1.39 nM | CC(C)(C)N1C[C@@H]2C[C@](c3cc(F)ccc3F)(S(=O)(=O)c3ccc(Cl)cc3)CC[C@@H]2NS1(=O)=O (racemic) | – |
| – | 0.04 nM | O=S1(=O)NC[C@@H]2C[C@](c3cc(F)ccc3F)(S(=O)(=O)c3ccc(Cl)cc3)CC[C@@H]2N1C1CC1 (racemic) | Kp at 4 h [4]: 0.16; EC50 (Mus musculus [5]): 20 nM; ED50 (Mus musculus [6]): 11.4 mg/kg; EC50 (Mus musculus [7]): 104 nM |
| 9% | 6.18 nM | O=S1(=O)NC[C@@H]2C[C@](c3cc(F)ccc3F)(S(=O)(=O)c3ccc(Cl)cc3)CC[C@@H]2N1 (racemic) | – |
| 14% | 0.19 nM | O=S1(=O)N[C@H]2CC[C@@](c3cc(F)ccc3F)(S(=O)(=O)c3ccc(Cl)cc3)C[C@H]2CN1C1CC1 (racemic) | – |
| 63% | 1.17 nM | CCCN1C[C@@H]2C[C@](c3cc(F)ccc3F)(S(=O)(=O)c3ccc(Cl)cc3)CC[C@@H]2NS1(=O)=O (racemic) | – |
| 68% | 0.26 nM | O=S1(=O)N[C@H]2CC[C@@](c3cc(F)ccc3F)(S(=O)(=O)c3ccc(Cl)cc3)C[C@H]2CN1C1CCC1 (racemic) | – |
| 17% | 0.9 nM | CN1C[C@@H]2C[C@](c3cc(F)ccc3F)(S(=O)(=O)c3ccc(Cl)cc3)CC[C@@H]2NS1(=O)=O (racemic) | – |
| 15% | 0.76 nM | CCC1C[C@@H]2C[C@](c3cc(F)ccc3F)(S(=O)(=O)c3ccc(Cl)cc3)CC[C@@H]2CS1(=O)=O (single isomer, unassigned) | Kp at 4 h [4]: 0.41; EC50 (Mus musculus [5]): 327 nM; ED50 (Mus musculus [6]): 3.9 mg/kg; EC50 (Mus musculus [7]): 761 nM |
| 7% | 0.06 nM | CCC1C[C@@H]2C[C@](c3cc(F)ccc3F)(S(=O)(=O)c3ccc(Cl)cc3)CC[C@@H]2NS1(=O)=O (single isomer, unassigned) | Kp at 4 h [4]: 0.18; EC50 (Mus musculus [5]): 88 nM; ED50 (Mus musculus [6]): 2.8 mg/kg; EC50 (Mus musculus [7]): 380 nM |
| 20% | 0.08 nM | CC1C[C@@H]2C[C@](c3cc(F)ccc3F)(S(=O)(=O)c3ccc(Cl)cc3)CC[C@@H]2NS1(=O)=O (single isomer, unassigned) | – |
| 32% | 0.24 nM | CCCC1C[C@@H]2C[C@](c3cc(F)ccc3F)(S(=O)(=O)c3ccc(Cl)cc3)CC[C@@H]2NS1(=O)=O (single isomer, unassigned) | – |
